Screening data from PubChem BioAssay.
Compounds with a hit are over-represented: about 3.2% of the library has one in this group of screens.
GASC-1 inh – human JMJD2C demethylase inhibition; GST-JMJD2C(1-420) H3K9me3 demethylation, DELFIA europium; hit rate 0.069% among 330,000; inhibition, % at 2.35 µM; Q9H3R0;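 active means more than half of a compound's replicate wells show inhibition beyond 50%, single wells judged on their own value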;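 further: signal counts dimethyl H3K9 product captured on neutravidin plate; 0% = median of DMSO wells and 100% = 0.3 times that DMSO median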
DAX1 inh-1 – blocks DAX1 repression of SF-1 activated StAR promoter. HEK293T StAR-luciferase reporter, SF-1/DAX-1 repression relief. inhibition, % at 6.8 µM. hit rate 1.1% among 370,000;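 active means inhibition above the mean over all tested compounds plus 3 SD, cut at about 3.6% in these data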;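 further: 0% = DAX-1 cells with DMSO and 100% = cells lacking DAX-1 with DMSO; higher inhibition means more luminescence from relief of DAX-1 repression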
NR2E3 ag-1 – human photoreceptor-specific nuclear receptor agonism. Q9Y5X4. CHO-S Gal4-NCOR/VP16-NR2E3 two-hybrid, luciferase. inhibition of corepressor binding, % at 3.98 µM. hit rate 0.35% among 360,000. AID 602229;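 active means inhibition above the mean of all tested compounds plus 3 SD, cut at about 70% in these data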;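 further: 0% = DMSO with NR2E3 transfected cells and 100% = cells lacking NR2E3 construct; higher means lower luciferase signal from less NR2E3 corepressor binding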
Target sequence (Q9Y5X4 whole entry, looked up, the tested form may be a part): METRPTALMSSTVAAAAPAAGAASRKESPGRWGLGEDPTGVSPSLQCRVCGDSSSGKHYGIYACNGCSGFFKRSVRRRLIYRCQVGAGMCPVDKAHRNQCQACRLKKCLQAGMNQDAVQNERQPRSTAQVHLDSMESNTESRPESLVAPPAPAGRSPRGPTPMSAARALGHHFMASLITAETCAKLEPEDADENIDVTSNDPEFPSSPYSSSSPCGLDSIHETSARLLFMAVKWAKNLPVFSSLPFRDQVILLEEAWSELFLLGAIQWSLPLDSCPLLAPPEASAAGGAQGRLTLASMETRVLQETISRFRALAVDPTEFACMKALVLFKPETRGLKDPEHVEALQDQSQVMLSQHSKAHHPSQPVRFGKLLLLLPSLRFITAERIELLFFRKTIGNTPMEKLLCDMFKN
DAX1 inh-2 – inhibitors of human orphan nuclear receptor DAX1 (NR0B1); P51843; HEK293 Gal4-DAX1 luciferase reporter, luminescence; inhibition, % at 6.75 µM; hit rate 0.99% among 340,000; AID 504766;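 active means inhibition above the mean over all tested compounds plus 3 SD, cut at about 4.2% in these data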;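 further: 0% = DAX1-transfected cells with DMSO and 100% = empty-vector control cells with DMSO; inhibition shows as a rise in luminescence from relieved DAX1 repression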
Target sequence (P51843 207-470 limits assumed): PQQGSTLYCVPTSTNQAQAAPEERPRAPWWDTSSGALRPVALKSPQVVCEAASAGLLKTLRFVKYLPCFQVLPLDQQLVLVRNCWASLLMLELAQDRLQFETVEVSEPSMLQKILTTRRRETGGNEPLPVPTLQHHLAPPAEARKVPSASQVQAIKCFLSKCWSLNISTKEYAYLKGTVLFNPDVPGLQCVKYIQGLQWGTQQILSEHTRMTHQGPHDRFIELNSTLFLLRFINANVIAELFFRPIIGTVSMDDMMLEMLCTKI
NR2E3 ag-2 – activates human photoreceptor nuclear receptor NR2E3. GST-NR2E3/biotin-RetCOR TR-FRET, 1536-well. Q9Y5X4. inhibition of corepressor binding, % at 4.78 µM. hit rate 0.12% among 320,000. AID 2300;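 active means percent inhibition above the cutoff of mean plus 3 SD of all tested compounds, set per screening campaign, cut at about 20% in these data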;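 further: 0% = DMSO wells and 100% = biotin wells as full block of FRET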
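System: GST-tagged NR2E3 plus biotinylated RetCOR corepressor; Amount: 1.35 nM GST-tagged NR2E3 final; Dosing: single nominal compound dose of 4.8 µM; Schedule: 5 h incubation at 4 °C; Technique: TR-FRET with europium anti-GST and streptavidin-D2, 340 nm excitation; Controls: biotin wells as high control, 0.6% DMSO wells as low control.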
SMARCA2 act – SMARCA2 function activation, primary screen | MG213 cells, MMTV-luciferase reporter, dexamethasone, overnight | activation, % at 9.1 µM | hit rate 1% among 370,000 | AID 652017; in the data active means activation above about 7.8%;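 further: 0% = vehicle wells and 100% = reference activator wells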
Starred values were filed as active, the others as inactive.

How did CCCCOc1ccc(C(=O)n2ccc3ccc(-c4ccc5ccn(Cc6cccc(C(=O)OC)c6)c5c4)cc32)cc1 do in these assays?
DAX1 inh-1: -1; SMARCA2 act: -1

How did c1cnc2c(C3NCCc4c3[nH]c3ccccc43)cccc2c1 (stereo not drawn) do in these assays?
GASC-1 inh: 1; NR2E3 ag-1: -25; DAX1 inh-2: 5.0*; NR2E3 ag-2: -3

How did CCCCn1c(N)c(N(CC)C(=O)C2=COCCO2)c(=O)[nH]c1=O do in these assays?
GASC-1 inh: -4; DAX1 inh-1: 3.9*; NR2E3 ag-1: -25; DAX1 inh-2: 1; NR2E3 ag-2: 3; SMARCA2 act: -1

What do the screens show for `COc1ccc2[nH]c3c(c2c1)CCN[C@]31C(=O)N(C)c2ccccc21`?
DAX1 inh-1: 0; SMARCA2 act: 0

What do the screens show for `O=C(c1cc(F)ccc1F)N1CCCC(c2nc(-c3cccs3)no2)C1` (stereo not drawn)?
DAX1 inh-1: 1; SMARCA2 act: 3

What do the screens show for `Cc1cc(C)c2oc(C(=O)N(Cc3ccccc3)c3ccccn3)cc(=O)c2c1`?
GASC-1 inh: -6; DAX1 inh-1: 0; NR2E3 ag-1: -10; DAX1 inh-2: 6.3*; NR2E3 ag-2: 1; SMARCA2 act: 0

What do the screens show for `CC(=O)c1ccc(NC(=S)N2CCN(CCO)CC2)cc1`?
GASC-1 inh: 9; DAX1 inh-1: 0; NR2E3 ag-1: -17; DAX1 inh-2: 4.8*; NR2E3 ag-2: -1; SMARCA2 act: -4

What do the screens show for `CC(C)Cc1nnc(NC(=O)CCC(=O)Nc2ccccc2)s1`?
GASC-1 inh: 7; DAX1 inh-1: 3.6*; NR2E3 ag-1: -26; DAX1 inh-2: 0; NR2E3 ag-2: 3; SMARCA2 act: -2

What do the screens show for `Cc1cc(N)n(-c2nc3ccccc3s2)n1`?
GASC-1 inh: 2; DAX1 inh-1: 3.6*; NR2E3 ag-1: -104; DAX1 inh-2: 5.2*; NR2E3 ag-2: -4; SMARCA2 act: 4

How did Cc1cccc(NC(=S)NC(=O)/C=C/c2ccccc2)n1 do in these assays?
GASC-1 inh: 3; DAX1 inh-1: 1; NR2E3 ag-1: -47; DAX1 inh-2: 4.3*; NR2E3 ag-2: 3; SMARCA2 act: 3

What do the screens show for `CCOC12NC(=O)CC(=O)N1C(c1ccccc1)=CS2` (stereo not drawn)?
GASC-1 inh: -11; DAX1 inh-1: 0; NR2E3 ag-1: -15; DAX1 inh-2: 4.5*; NR2E3 ag-2: -1; SMARCA2 act: -1

What do the screens show for `Cc1ccc(C(=O)NC2CCCCN(Cc3ccccc3C)C2=O)cc1` (stereo not drawn)?
DAX1 inh-1: -2; SMARCA2 act: -1

Results for Cc1ccc(CN2CCCCC(NC(=O)c3ccc(-c4ccccc4)cc3)C2=O)cc1 (stereo not drawn) ?
DAX1 inh-1: -4; SMARCA2 act: -3

Results for COc1ccc(-n2c(SCc3cccc4ccccc34)nnc2-c2ccccc2)cc1 ?
DAX1 inh-1: -2; SMARCA2 act: -6

Results for O=C(O)/C=C/C(=O)c1ccc(O)cc1 ?
GASC-1 inh: -1; DAX1 inh-1: 0; NR2E3 ag-1: -24; DAX1 inh-2: 1; NR2E3 ag-2: 0; SMARCA2 act: -2

How did CCn1c(/C=C/c2ccc(O)c(O)c2)nc2ccccc2c1=O do in these assays?
GASC-1 inh: 6; DAX1 inh-1: -1; NR2E3 ag-1: 4; DAX1 inh-2: 1; SMARCA2 act: 5

What do the screens show for `Cn1cccc1C(=O)N1CCN(S(=O)(=O)c2cccc3ccccc23)CC1`?
DAX1 inh-1: 0; SMARCA2 act: 5

How did Cn1c(N)c(C(=O)COC(=O)CSc2ccccc2)c(=O)n(C)c1=O do in these assays?
GASC-1 inh: 8; DAX1 inh-1: 0; NR2E3 ag-1: -9; DAX1 inh-2: 8.5*; NR2E3 ag-2: -6; SMARCA2 act: -1

What do the screens show for `COc1cccc(NC(=O)CN(C)C(C)C(=O)Nc2ccc(C(C)=O)cc2)c1` (stereo not drawn)?
GASC-1 inh: -2; DAX1 inh-1: 0; NR2E3 ag-1: -6; DAX1 inh-2: 6.8*; NR2E3 ag-2: 0; SMARCA2 act: 2

How did COc1cccc(C(=O)NCCS(=O)(=O)N(C)Cc2ccccc2)c1 do in these assays?
GASC-1 inh: 6; DAX1 inh-1: 1; NR2E3 ag-1: -14; DAX1 inh-2: 1; NR2E3 ag-2: -2; SMARCA2 act: 1

How did Cc1ccc(OCc2nnc(SCC(=O)Nc3cccc4ccccc34)n2Cc2ccco2)cc1 do in these assays?
DAX1 inh-1: -1; SMARCA2 act: -3

What do the screens show for `Nc1nonc1-n1nnc(C(=O)N/N=C/c2cccc(F)c2)c1CN1CCCCCC1`?
GASC-1 inh: -8; DAX1 inh-1: 0; NR2E3 ag-1: -22; DAX1 inh-2: 4.7*; NR2E3 ag-2: 3; SMARCA2 act: -1

Results for COc1ccc(S[C@]2(C(=O)N3CCCC3)CC(=O)N(c3ccc4c(ccn4C)c3)[C@@H]2c2ccc(OC)cc2)cc1 ?
DAX1 inh-1: 0; SMARCA2 act: -4

How did CCCCCCCCN1C(=O)[C@@H](CC(=O)N2CCN(C(=O)c3ccco3)CC2)C[C@@]2(C(=O)OC)C1=C[C@H](COCc1ccccc1)O[C@@H]2C do in these assays?
DAX1 inh-1: 1; SMARCA2 act: -1

What do the screens show for `Cc1csc(Sc2ccc(C(=O)OCC(=O)Nc3ccc(F)cc3[N+](=O)[O-])cc2[N+](=O)[O-])n1`?
GASC-1 inh: -11; DAX1 inh-1: 0; NR2E3 ag-1: -4; DAX1 inh-2: 6.5*; NR2E3 ag-2: -4; SMARCA2 act: -1

What do the screens show for `CCC1COC(c2cccn2Cc2ccccc2Cl)=N1` (stereo not drawn)?
GASC-1 inh: -3; DAX1 inh-1: 0; NR2E3 ag-1: 5; DAX1 inh-2: 5.9*; NR2E3 ag-2: 3; SMARCA2 act: -1

Results for c1cc(-c2cc3cc(N4CCOCC4)ccc3o2)cs1 ?
GASC-1 inh: 6; DAX1 inh-1: 3; NR2E3 ag-1: -94; DAX1 inh-2: 4.8*; NR2E3 ag-2: 3; SMARCA2 act: 6

Results for O=c1c(C=NCCCn2ccnc2)c(-c2ccccc2)[nH]n1-c1nc2ccccc2s1 ?
GASC-1 inh: inconclusive; DAX1 inh-1: 4.3*; NR2E3 ag-1: -6; DAX1 inh-2: 2; NR2E3 ag-2: 2; SMARCA2 act: 5
